Screening data deposited in PubChem BioAssay by Broad Institute.
This is a sample that favours compounds with a hit; in the whole collection about 4.3% have one here.
ALR H2O2 inh: blocks human ALR sulfhydryl oxidase activity | 290,000 tested, 3.8% active | P55789 | purified ALR, DTT oxidation, H2O2 HRP-luminol luminescence | inhibition, % (test concentration not listed);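 active means mean replicate inhibition above about 79%, with every replicate also reaching it, limit read from the data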
Target sequence (P55789 whole entry, looked up): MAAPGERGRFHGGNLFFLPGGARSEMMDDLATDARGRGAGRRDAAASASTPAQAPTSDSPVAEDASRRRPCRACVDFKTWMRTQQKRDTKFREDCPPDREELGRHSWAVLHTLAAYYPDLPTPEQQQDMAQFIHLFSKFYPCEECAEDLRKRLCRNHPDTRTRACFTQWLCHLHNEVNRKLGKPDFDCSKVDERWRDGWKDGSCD
CAL PDZ FP-1: blocks peptide binding to the human CAL PDZ domain; inhibition, % at 24.9 µM; AID 602252; 300,000 tested, 0.92% active; purified CAL PDZ, TMR-peptide fluorescence polarization, 1 h;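 active means mean inhibition of at least 30% with at least half of replicates also reaching 30%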
Rtt109 Vps75: C. albicans Rtt109 histone acetyltransferase inhibition; Q5AAJ8; purified Rtt109/Vps75, ThioGlo CoA-SH fluorescence, 4 h; inhibition, % at 34.9 µM; 330,000 tested, 0.16% active;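 active means inhibition of at least 50% in every replicate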
Target sequence (Q5AAJ8 whole entry, looked up): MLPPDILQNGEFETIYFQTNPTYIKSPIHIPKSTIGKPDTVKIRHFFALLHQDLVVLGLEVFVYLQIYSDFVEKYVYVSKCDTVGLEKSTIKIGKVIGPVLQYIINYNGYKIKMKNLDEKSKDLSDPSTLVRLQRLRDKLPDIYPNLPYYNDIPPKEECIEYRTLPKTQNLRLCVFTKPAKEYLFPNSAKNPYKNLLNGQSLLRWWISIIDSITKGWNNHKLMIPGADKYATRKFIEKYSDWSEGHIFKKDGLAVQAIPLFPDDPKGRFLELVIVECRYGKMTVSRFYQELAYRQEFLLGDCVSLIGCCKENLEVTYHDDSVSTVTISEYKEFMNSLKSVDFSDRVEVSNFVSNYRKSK
CAL PDZ FP-2: inhibitors of human CAL PDZ peptide binding; purified CAL PDZ, TMR-peptide fluorescence polarization, 1 h; Q9HD26; inhibition, % at 20 µM; 330,000 tested, 0.02% active;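 active means highest replicate inhibition of at least 40%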
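material = purified tagged CAL PDZ domain construct (CerCALP) | buffer or medium = sodium phosphate/NaCl buffer pH 7.4 with TCEP, IgG, Thesit | reagent = TMR-labelled reporter peptide T*-PRC34 bound in PDZ groove | incubation = 1 h room-temperature incubation prior to read | measured by = fluorescence polarization (mP) | evaluation = percent inhibition from loss of millipolarization | control set = unlabelled peptide and DMSO controls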
Dyrk1A ADPGlo: blocks rat Dyrk1A kinase activity; ADP-Glo luminescence, NFATc1 peptide; inhibition, % at 12.5 µM; 310,000 tested, 0.43% active; AID 504441; in the data active means inhibition above about 50%
Hits are given with their value; n = inactive; x = no result shown; + = active, no number.

SMILES | ALR H2O2 inh | CAL PDZ FP-1 | Rtt109 Vps75 | CAL PDZ FP-2 | Dyrk1A ADPGlo
O=[N+]([O-])c1ccc2nc(C3CCCCC3)[nH]c2c1 | 97.2 | x | n | n | n
C/C(=N\NC(=O)c1ccc(N/N=C(\C)c2ccncc2)cc1)c1ccncc1 | 98 | n | n | n | n
CCOC(=O)c1sc(-c2ccccc2)cc1N | n | n | n | n | n
Fc1ccccc1NC(=S)Nn1cnnc1 | n | n | n | n | n
N#C/C(=C\c1cccnc1)C(=O)Nc1cccc(Cl)c1 | 88 | n | n | n | x
CCc1nc(SCC(=O)c2ccc(C)c(C)c2)n[nH]1 | 93 | n | n | n | n
COc1ccc(NC(=O)CSc2nccn2Cc2ccccc2)cc1 | n | n | n | n | n
CN(C)c1ccc(NC(=O)Nc2ccc3c(c2)nnn3C)cc1 | n | 43 | n | n | n
CC1CCCC(NS(=O)(=O)c2cccc3nsnc23)C1C (centres undefined) | n | n | 55 | n | n
COc1ccc(Cn2ccnc2SCC(=O)Nc2cccc(NC(C)=O)c2)cc1 | 98.2 | n | n | n | x
COc1cc(C(=O)Nc2cccc(NC(=O)c3ccccc3)c2)cc(OC)c1OC | n | n | n | n | n
Fc1ccc(CSc2nnc(-c3cnccn3)n2Cc2ccco2)cc1 | 87 | x | n | n | n
CC(=Nc1ccc(O)cc1)c1sc2ccccc2c1O | n | n | n | n | n
NC(Cc1ccccc1)C(=O)N1CCCCC1 (centres undefined) | n | n | x | n | n
Cc1cc(SCC(=O)NC(=O)NCc2ccco2)nc2ccccc12 | 98 | n | n | n | n
CCc1ccc(C(=O)NNC(=O)c2c(CC)noc2C)cc1 | n | 60 | n | n | n
COc1ccc(N2CCN(C(=O)c3ccc(CS(=O)(=O)c4ccc(OC)cc4)o3)CC2)cc1 | n | x | n | n | n
O=C(CSc1ccncc1)Nc1ccc(S(=O)(=O)Nc2nccs2)cc1 | 99 | n | n | n | n
Cn1c(-c2ccccc2)cnc1NCc1cc2c(cc1[N+](=O)[O-])OCO2 | 98 | n | n | n | n
CCOC(CNC(=O)c1ccc2c(c1)ncn2-c1ccccc1OC)OCC | n | n | x | n | n
COCCNC(=O)c1cc2c(-c3ccccc3F)nn(C)c2s1 | n | n | n | n | n
CC1(C)c2cc(O)ccc2OC1N1CCOCC1 (centres undefined) | 99 | n | n | n | n
O=C(/C=C/c1ccc(OC2CSC2)cc1)c1ccccc1 | 82.9 | n | n | n | n
COc1ccccc1CNC(=O)c1cc(C(=O)CC(C)C)c[nH]1 | n | n | n | n | n
CCC(=O)Nc1c(-c2ccccc2)c(=O)c2ccccc2n1C | n | x | n | n | n
SMILES | ALR H2O2 inh | CAL PDZ FP-1 | Rtt109 Vps75 | CAL PDZ FP-2 | Dyrk1A ADPGlo
COc1ccc(-c2cccc3c2C2CC3CCN2C(=O)OCc2ccccc2)cc1 (centres undefined) | x | n | n | n | x
C/C(=N\NC(=O)COc1ccc(C#N)cc1)c1ccc(N2CCOCC2)cc1 | 99 | n | n | n | n
CCC(=O)N(C)CCc1cc2c(c(OC)c1/C=N/NC(=O)[C@H]1C[C@@H]1c1ccccc1)OCO2 | x | n | n | n | x
O=C(NCC1CCCO1)c1cc(S(=O)(=O)Nc2ccc(Br)cc2)ccc1Cl (centres undefined) | n | n | n | n | n
CC(C)CN(C(=O)c1ccc(S(=O)(=O)N2CCCC2)cc1)C1CCS(=O)(=O)C1 (centres undefined) | n | n | n | n | n
Nc1cc(=O)[nH]c(=O)n1Cc1ccccc1 | n | n | n | n | n
COc1cc(CC(NC(C)=O)C(=O)NC2CCN(C(=O)Nc3ccc(C)cc3)CC2)cc(OC)c1 (centres undefined) | x | n | n | n | n
Cc1nc(C)c(CC(=O)N/N=C/c2ccc(O)cc2)c(=O)[nH]1 | 90.1 | 55.6 | n | n | x
Cc1nc2ccc(S(=O)(=O)N(C)CC(=O)NCc3ccc(N(C)C)cc3)cc2s1 | 84.7 | n | n | n | n
CCCC(=O)Nc1ccc(-c2csc(NNC(C)=O)n2)cc1 | 99 | n | n | n | n
CCn1c(SCC(=O)Nc2ccccc2Cl)nnc1C1CC1 | n | x | n | n | n
O=C(CCC(=O)N1CCN(c2ccc(O)cc2)CC1)c1cccs1 | 99 | n | n | n | n
COc1ccc(OC)c(NC(=O)CC2SC(=N)N(c3ccccc3)C2=O)c1 (centres undefined) | n | + | n | n | n
CCC(=O)N1CCN(c2nc(-c3ccccc3)c3c(c2C#N)CCCC3)CC1 | n | n | n | n | n
O=C(CN1CCN(c2ccc(F)cc2)CC1)N(C1CCCC1)C1CCS(=O)(=O)C1 (centres undefined) | x | n | n | n | n
O=C(O)CCn1cc(/C=C/C(=O)c2ccc(Cl)cc2)c(-c2ccc(Br)cc2)n1 | 97.5 | n | n | n | n
COc1ccccc1CC(=O)NCc1csc(-c2cccs2)n1 | n | x | x | x | x
CCOCc1c(C(=O)OCC(=O)Nc2ccc(C)c(S(=O)(=O)N(C)C)c2)oc2ccccc12 | n | n | n | n | n
CCOc1ccc2nc(SCC(=O)c3ccc(O)cc3O)sc2c1 | n | 36.1 | n | x | n
Cc1cccc(NC(=S)N2CCN(c3ccc(F)cc3)CC2)c1 | n | n | x | n | n
C=CCNC(=O)c1onc(CSc2ccc(C(C)C)cc2)c1C(=O)O | 97 | n | n | n | n
Cc1nc2ccccc2nc1N/N=C/c1ccc(O)cc1 | 85 | n | n | n | n
Cc1nc(N2CCN(c3ccc(Cl)cc3)CC2)[nH]c(=O)c1C | x | n | n | n | x
OCC[C@@H]1C[C@@H](O)[C@H](O)[C@@]2(CCCCO2)O1 | n | n | n | n | n
Cc1cccc(NC(=O)c2ccccc2SCc2ccc(F)cc2)n1 | x | 60 | n | n | n
SMILES | ALR H2O2 inh | CAL PDZ FP-1 | Rtt109 Vps75 | CAL PDZ FP-2 | Dyrk1A ADPGlo
CCN(CCNC(=O)CC1Oc2ccccc2NC1=O)c1ccccc1 (centres undefined) | 97.3 | x | n | n | n
COc1cccc(C=O)c1OCCCOc1cccc2cccnc12 | 97 | n | n | n | x
CC12C(=O)N(c3ccc(C(=O)N4CCOCC4)cc3)C(=O)C1C1c3ccccc3C2c2ccccc21 (centres undefined) | n | x | x | x | x
O=C1CCC(=O)N1CNc1ccc(Oc2ccccc2)cc1 | 98 | n | n | n | n
O=S(=O)(N[C@H](CO)c1ccccc1)c1ccc(Br)cc1F | x | n | n | n | n
C=CCn1c(=S)[nH]c2cc(C(=O)N3CCN(c4ccccc4OC)CC3)ccc2c1=O | n | n | n | n | x
Cc1cccc(-n2c(=O)c3c4c(sc3n3c(=S)[nH]nc23)CCC4)c1 | x | n | n | n | n
C/C(=N\NC(=O)c1ccncc1)c1ccc(N(C)C)cc1 | 91 | n | n | x | n
O=c1c(Cl)c(N2CCN(c3ccccc3)CC2)cnn1C12CC3CC(CC(C3)C1)C2 | 85.8 | n | n | n | n
COc1cc(-n2ccnc2SC)c(Cl)cc1Cl | n | 54 | n | n | n
COc1cccc(NC(=O)CSc2c3c(nc4ccccc24)CCCC3)c1 | 99 | n | n | n | n
COC(=O)Cc1c(O)ccn(Cc2ccccc2OC)c1=O | n | 46.6 | n | n | n
CCc1ccccc1NC(=O)CN1CCN(C(=O)CN2C(=O)NC3(CCCC3)C2=O)CC1 | x | n | n | n | n
